Assay results from ChEMBL document CHEMBL1629542, “Epigallocatechin gallate inactivates clinical isolates of herpes simplex virus” (Antimicrob Agents Chemother, 2008).

Experiments:
Human alphaherpesvirus 2 = test: Antiviral activity against Human herpesvirus 2 strain 333 infected in African green monkey CV1 cells assessed as log reduction in viral titer at 100 uM; assay type: functional, CV-1
Summary of the method: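 Lab strain HSV-2 333 was grown and titrated either in CV-1 cells or in Vero cells. Virus was incubated with 100 μM EGCG for 60 min, then titrated as tenfold dilutions for 5 days at 37°C with CPE scoring. Reed-Muench TCID50 of treated versus control virus gave the titer decrease. Mean of three experiments.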

Human alphaherpesvirus 1 = test: Antiviral activity against Human herpesvirus 1 F1 infected in African green monkey Vero cells assessed as log reduction in viral titer at 100 uM

Row | SMILES | FC (Human alphaherpesvirus 2) | FC (Human alphaherpesvirus 1)
1 | O=C(O[C@@H]1Cc2c(O)cc(O)cc2O[C@@H]1c1ccc(O)c(O)c1)c1cc(O)c(O)c(O)c1 [EPICATECHIN GALLATE] | >=1 | –
2 | O=C(O[C@@H]1Cc2c(O)cc(O)cc2O[C@H]1c1cc(O)c(O)c(O)c1)c1cc(O)c(O)c(O)c1 [GALLOCATECHIN GALLATE] | 4 | 3.5
